Screening results deposited in PubChem by several laboratories.
M1 antagonist – antagonists of rat M1 muscarinic receptor; P08482; CHO-M1 cells, Fluo-4 calcium, ACh EC80 antagonist mode; active compounds read low; B-score at 10 µM; hit rate 3.4% among 64,000; AID 628;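 active = calcium fluorescence response, raw or row-and-column corrected B-score, differing from the plate sample mean either way at a set confidence level, mostly lower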
SF-1 act – activators of human nuclear receptor SF-1; Q13285; CHO-K1 Gal4-SF-1 LBD luciferase reporter; % increase over DMSO SF-1-specific signal; activation, % at 10 µM; hit rate 1.9% among 65,000;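 active = activation above the mean activation of all tested compounds plus 3 SD, cut at about 50% in these data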
Target sequence (Q13285 whole entry, looked up, the tested form may be a part): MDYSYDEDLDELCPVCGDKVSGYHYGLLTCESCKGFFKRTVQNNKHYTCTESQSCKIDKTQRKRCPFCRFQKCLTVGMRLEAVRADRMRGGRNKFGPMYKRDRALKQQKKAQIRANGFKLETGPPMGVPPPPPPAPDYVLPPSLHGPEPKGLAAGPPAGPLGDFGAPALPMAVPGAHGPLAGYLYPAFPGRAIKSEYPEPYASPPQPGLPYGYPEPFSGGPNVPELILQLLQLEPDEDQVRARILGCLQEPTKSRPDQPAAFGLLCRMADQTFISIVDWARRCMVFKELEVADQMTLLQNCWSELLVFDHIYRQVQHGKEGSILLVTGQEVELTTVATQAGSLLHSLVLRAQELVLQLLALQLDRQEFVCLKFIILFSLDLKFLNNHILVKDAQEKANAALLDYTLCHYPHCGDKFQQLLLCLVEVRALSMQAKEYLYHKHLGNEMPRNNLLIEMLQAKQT
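Test system: CHO-K1 cells co-transfected with Gal4 DBD–human SF-1 LBD, 5xGal4 luciferase reporter. Quantity: 4,000 cells per well. Compound: 10 µM only. Incubation: compound added 1 h post-seeding, 20 h exposure at 37 °C, 5% CO2. Detection: SteadyLite luciferase luminescence. Replication: one test per compound.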
MT1-MMP txn act – activates MT1-MMP transcription; HT1080 MT1-MMP promoter luciferase reporter, luminescence, overnight; active compounds read high; activation factor at 10 µM; hit rate 0.16% among 86,000;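 active = activation factor of at least 2 for MT1-MMP transcription at 10 µM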
RORa activator – activators of human nuclear receptor RORA. CHO-K1 Gal4-RORA LBD luciferase reporter, luminescence; percent increase over mock-subtracted basal signal. activation, % at 10 µM. hit rate 1.5% among 65,000. AID 560;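 active = activation above the mean of all tested compounds plus 3 SD, cut at about 49% in these data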
M1 ag – activates the M1 muscarinic receptor; CHO-M1 cells, Fluo-4 calcium fluorescence, agonist mode; active compounds read high; B-score at 10 µM; hit rate 3% among 64,000;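 active = fluorescence rise, raw or as B-score row- and column-corrected plate score, outside the 99.7% band of its plate's samples, either direction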
M1 agonist conf – rat M1 muscarinic agonism, confirmation. fluorescence change (max-min) at 10 µM. CHO-M1 cells, Fluo-4 calcium fluorescence, agonist mode; actives lie on both sides. hit rate 19% among 1,700. shares compounds with M1 ag;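 active = fluorescence change differs from the solvent-only DMSO control mean at a set confidence level in both duplicate runs; inconclusive = differs from solvent-only control mean in just one of two runs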;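 note: an EC20 dose of acetylcholine follows compound addition during the same imaging run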
M4 agonist ctr – rat M4 muscarinic agonism, M1 counter-screen. shares compounds with M1 ag. CHO M4/Gqi5 cells, Fluo-4 calcium fluorescence, agonist mode; actives lie on both sides. fluorescence change (max-min) at 10 µM. hit rate 9% among 1,700. AID 1741;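 active = fluorescence change differing from the plate's solvent-only control wells at 99.7% confidence in both duplicates, whether higher or lower; inconclusive = differs from solvent controls in only one of two duplicates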
Hits are given with their value; i = inactive; ? = inconclusive; nt = no result shown. This is a sample that favours compounds with a hit; in the whole collection about 6.3% have one here.

SMILES	M1 antagonist	SF-1 act	MT1-MMP txn act	RORa activator	M1 ag	M1 agonist conf	M4 agonist ctr
CCCOC1CCCN(C(=O)c2cc(Cl)c(Cl)cc2C(=O)O)C1 (configuration not stated)	-3.43	i	i	i	36.9	329	i
COc1cc(CNc2ccc3[nH]c(=O)[nH]c3c2)cc(Cl)c1OCC(=O)NC(C)(C)C	i	i	i	i	i	nt	nt
COC(=O)c1ccc(CC(=O)c2ccc(O)cc2O)o1	i	i	i	i	20.1	i	i
CC1=C(C(N)=O)C(c2cccc(O)c2)n2nc(CCCO)nc2N1 (configuration not stated)	i	i	i	i	i	nt	nt
Nc1ccc2nc(-c3ccc(Cl)cc3)[nH]c2c1	i	64	nt	82	-2.2	?	i
Cc1ccc(CS(=O)(=O)CCC(=O)NCc2ccc3c(c2)OCO3)cc1	i	i	i	i	i	nt	nt
CC(C)Cn1c(SCC(=O)NC(=O)NC2CCCC2)nc2ccccc21	i	i	i	i	i	nt	nt
CC(=O)Nc1nc(C)c(-c2csc(Nc3ccc(O)cc3)n2)s1	-2.03	i	i	i	6.39	i	?
CCC(=O)N1CCN(c2ccccc2NC(=O)c2cccc(C)c2)CC1	i	i	i	i	9.81	i	?
Nc1ccccc1C#CCCCCO	nt	nt	i	nt	nt	nt	nt
O=C(NCCc1cccc(Cl)c1)c1cccnc1	-4.36	i	i	i	10.6	i	i
O=C(c1ccncc1)c1ccc(N2CCN(C3CC(=O)N(Cc4ccccc4)C3=O)CC2)cc1 (configuration not stated)	-2.29	i	i	i	20	-24.6	i
Cc1cccc(C)c1NC(=O)CSc1nnc(-c2ccoc2C)n1CCc1ccccc1	i	i	i	i	i	nt	nt
CCCn1c(SCC(=O)N2c3ccc(F)cc3CCC2C)nnc1-c1ccccn1 (configuration not stated)	nt	nt	i	nt	nt	nt	nt
O=C(Nc1ccccc1)N(Cc1ccc2c(c1)OCO2)Cc1nc2ccccc2c(=O)[nH]1	i	i	i	i	i	nt	nt
CCCC(=O)c1ccc(N2CCN(C(=O)c3ccccc3Br)CC2)c(F)c1	-3.24	i	i	i	3.08	?	i
CC1CCCCC1NC(=O)CN1CCC(O)(c2ccc(F)cc2)CC1 (configuration not stated)	i	i	i	i	i	nt	nt
COc1ccc(CN2CN=C(Nc3nc4ccccc4s3)NC2)cc1	nt	nt	i	nt	nt	nt	nt
CCOC(=O)c1nc2sc3c(c2c(=O)[nH]1)CCCC3	i	i	i	i	i	nt	nt
Cc1ccc2c(CC(=O)O)coc2c1C	i	i	i	i	i	nt	nt
Cc1oc2nc(SCCCC(=O)NCCCO)nc(N)c2c1C	i	i	i	i	4.64	?	?
Cc1noc(C)c1COC(=O)c1cccc(S(=O)(=O)N2CCCCCC2)c1	i	i	i	i	3.1	i	i
CCn1c(SCC(=O)N2CCOCC2)nc2oc3c(Cl)cc(Cl)cc3c(=O)c2c1=O	i	i	i	i	4.36	i	i
Cc1ccc(-c2nnc(N3CCN(c4ccccn4)CC3)c3ccccc23)cc1	-3.49	i	i	i	1.97	?	i
O=C(CSc1nnc(-c2ccc(Cl)cc2Cl)n1C1CCCCC1)N1CCCC1	nt	nt	i	nt	nt	nt	nt
SMILES	M1 antagonist	SF-1 act	MT1-MMP txn act	RORa activator	M1 ag	M1 agonist conf	M4 agonist ctr
CCOC(=O)c1cc2c(=O)n3ccccc3nc2n(CCOC)c1=NC(=O)c1ccncc1	i	i	i	i	2.2	i	i
CNC(=O)COc1ccc(-c2nn(C)c(=O)c3ccccc23)cc1	nt	nt	i	nt	nt	nt	nt
CCOC(=O)c1cc2c(=O)n3cccc(C)c3nc2n(Cc2ccco2)c1=NC(=O)c1cccnc1	i	i	i	i	39.9	180	i
COC(=O)c1ccc(C(NC(=O)OCc2ccccc2)/C(=C/[C@@H](C)C(=O)NCc2ccncc2)c2cccnc2)cc1 (some centres not stated)	nt	nt	i	nt	nt	nt	nt
Cn1c(SCC(=O)c2ccc3c(c2)OCCO3)nnc1C1CC1	nt	nt	i	nt	nt	nt	nt
CC(=O)N1CCc2cc(C(=O)CN3CCN(c4cccc(Cl)c4)CC3)ccc21	-2.97	i	i	i	5.86	i	i
CCn1c(SC(C)C(=O)OC)nnc1-c1c[nH]c2ccccc12 (configuration not stated)	i	i	i	i	i	nt	nt
O=C(c1ccc(Cn2c(=O)[nH]c3ccccc3c2=O)cc1)N1CCN(c2ccccn2)CC1	i	i	i	i	3.78	i	i
Cc1ccc(C)c(OCC(O)CN2C(C)CCCC2C)c1 (configuration not stated)	-1.46	i	i	i	2.52	-29.2	i
COc1ccc(NCc2cc3cc(OC)ccc3[nH]c2=O)cc1	i	i	i	i	3.84	i	i
O=C(NCc1cccs1)c1ccc(N2CCCCC2)nc1	i	i	i	i	i	nt	nt
O=C(c1ccco1)c1nc2c(n1O)CCCCC2	nt	nt	i	nt	nt	nt	nt
CCOC(=O)C1=C(C)N(CCCCCC(=O)O)C(=O)NC1c1ccccc1OC(=O)c1cccs1 (configuration not stated)	nt	nt	i	nt	nt	nt	nt
CCCS(=O)(=O)N1CCN(S(=O)(=O)c2ccccc2)CC1	nt	nt	i	nt	nt	nt	nt
CC(=O)c1cccc(NC(=O)Nc2ccc3c(c2)N(C)C(=O)CS3)c1	i	i	nt	i	3.2	i	?
Cc1ccc(-c2nnc3c4ccccc4c(C)nn23)cc1NC(=O)c1ccco1	i	i	i	i	i	nt	nt
Cc1csc(SCC(=O)Nc2cc(C(C)(C)C)nn2-c2ccccc2)n1	i	i	i	i	2.45	?	i
COc1ccccc1OCC(O)Cn1c(Br)nc2c1c(=O)[nH]c(=O)n2C (configuration not stated)	i	i	i	i	4.03	i	i
Oc1ccc2cccnc2c1	i	i	i	i	15	112	i
Cc1oc2c(CN3CCCC3)c(O)ccc2c(=O)c1-c1ccc(Cl)cc1	i	i	i	i	i	nt	nt
Cc1ccc2nc(SCC(=O)Nc3c(C)n(C)n(-c4ccccc4)c3=O)[nH]c2c1	i	i	i	i	2.93	i	i
CC(C)(C)NC(=O)c1ccc2c(c1)C(=O)N(C1CCCCC1)C2=O	i	i	i	i	6.1	?	i
COC(=O)CNC(=O)C1(CC(C)C)C=CCN1C(=O)c1ccccc1 (configuration not stated)	nt	nt	i	nt	nt	nt	nt
COCCNC(=O)C(c1ccc(C)o1)N(CC1CCCO1)C(=O)Cn1nnc2ccccc21 (configuration not stated)	i	i	i	i	1.9	?	i
O=c1ccc(/C=C/c2ccccc2)nn1Cc1ccccc1Cl	nt	nt	i	nt	nt	nt	nt
